From ChEMBL document CHEMBL1146355, “Synthesis and cytotoxic evaluation of C-9 oxidized podophyllotoxin derivatives” (Bioorg Med Chem, 2007) come the findings set out here.

A value given as a limit tells only on which side of the number the result lay.

What all share (format): functional, cell-based
Test [1] in a line: Cytotoxicity against human MEL28 cells after 4 days. To be noted: SK-MEL-28, 96 h. Put shortly:
(§1)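 Cells seeded at 2 × 10⁴/well in MEM with 10% FCS containing the compound at different concentrations. Incubated 4 days at 37 °C under 10% CO₂ and 98% humidity. Drug-free control wells were counted daily to confirm exponential growth. Read-out was crystal violet staining, then inhibition estimated by comparison with controls.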

The next test relates to HT-29. The test is described as follows: Cytotoxicity against human HT29 cells after 4 days. The conditions noted are these: HT-29, 96 h. Put shortly: as §1
Another test deals with A549. Kind of test: Cytotoxicity against human A549 cells after 4 days. To be noted: A549, 96 h. In outline: as §1
A further test relates to P388. The test is described as follows: Cytotoxicity against mouse P388 cells after 4 days. To be noted: P388, 96 h. In outline:
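Murine leukaemia cells seeded at 1 × 10⁴/well in MEM with 10% FCS containing the compound at different concentrations. Incubated 4 days at 37 °C under 10% CO₂ and 98% humidity, with drug-free controls counted daily to confirm exponential growth. Inhibition judged by inverted microscopy against controls, with no staining.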

With `COC(=O)[C@@H]1C(C#N)=Cc2cc3c(cc2[C@H]1c1cc(OC)c(OC)c(OC)c1)OCO3`, the concentration for half-maximal inhibition (IC50) (in test [1]; with HT-29; in the test on A549) was 2.4 µM in each case.

Consider `COc1cc([C@@H]2c3cc4c(cc3C=C3C(=O)OC(=O)[C@H]32)OCO4)cc(OC)c1OC`, for which the IC50 (in test [1]; in the test on HT-29; in the test with P388; in the test with A549) was 12 µM throughout.

Consider `COc1cc([C@@H]2c3cc4c(cc3C=C3C(=O)OC[C@H]32)OCO4)cc(OC)c1OC`, for which the 50% inhibitory concentration (IC50) (in test [1]; with HT-29; with P388; in the test on A549) was > 20 µM in each case.

For the molecule `COc1cc([C@@H]2c3cc4c(cc3[C@H](O)[C@H]3COC(=O)[C@H]23)OCO4)cc(OC)c1OC` [PODOFILOX], the half-inhibitory concentration (IC50) in the test on HT-29 was 0.012 µM.

`COc1cc(-c2c3c(cc4cc5c(cc24)OCO5)C(=O)N(CCO)C3=O)cc(OC)c1OC`: the concentration for half-maximal inhibition (IC50) in the test on HT-29, in the test with P388 and in the test on A549 was 2.2 µM throughout.

`COC(=O)[C@@H]1C(/C=N/O)=Cc2cc3c(cc2[C@H]1c1cc(OC)c(OC)c(OC)c1)OCO3` showed a half-inhibitory concentration (IC50) in test [1] of 2.3 µM.

With `COC(=O)[C@@H]1C(C=O)=Cc2cc3c(cc2[C@H]1c1cc(OC)c(OC)c(OC)c1)OCO3` [PODOPHYLLIC ALDEHYDE], the IC50 in test [1] was 0.23 µM.

On to `CCCCCCNC(=O)C1=Cc2cc3c(cc2[C@@H](c2cc(OC)c(OC)c(OC)c2)[C@@H]1C(=O)OC)OCO3`, for which the concentration for half-maximal inhibition (IC50) in the test on HT-29, in the test with P388 and in the test on A549 was 1.9 µM in each case.

As for `COC(=O)[C@@H]1C(C(=O)Nc2cc(OC)c(OC)c(OC)c2)=Cc2cc3c(cc2[C@H]1c1cc(OC)c(OC)c(OC)c1)OCO3`, the half-maximal inhibitory concentration (IC50) with HT-29, in the test on P388 and with A549 was 1.7 µM throughout.

In the case of `COc1cc([C@@H]2c3cc4c(cc3C=C(C(=O)O)[C@H]2C(=O)O)OCO4)cc(OC)c1OC`, the IC50 (in test [1]; with HT-29; in the test on P388; with A549) was > 20 µM each time.

Regarding `COC(=O)[C@@H]1C(C(=O)Nc2ccc(C)cc2)=Cc2cc3c(cc2[C@H]1c1cc(OC)c(OC)c(OC)c1)OCO3`, the 50% inhibitory concentration (IC50) (in test [1]; in the test with HT-29; in the test with P388; in the test on A549) was 1.9 µM throughout.

In the case of `COc1cc([C@H]2C3=C(Cc4cc5c(cc42)OCO5)C(O)OC3=O)cc(OC)c1OC` (stereo partly drawn), the IC50 in the test with HT-29, in the test with P388 and in the test with A549 was 1.2 µM in each case.

In the case of `COC(=O)[C@@H]1C(C(=O)O)=Cc2cc3c(cc2[C@H]1c1cc(OC)c(OC)c(OC)c1)OCO3`, the IC50 (in test [1]; in the test with HT-29; with P388; in the test with A549) was > 20 µM in each case.

With `COC(=O)[C@@H]1C(C(=O)OC(C)=O)=Cc2cc3c(cc2[C@H]1c1cc(OC)c(OC)c(OC)c1)OCO3`, the IC50 (in test [1]; with HT-29; with P388; with A549) was 10 µM in each case.

Turning to `COC(=O)[C@@H]1C(C(=O)Nc2ccccc2)=Cc2cc3c(cc2[C@H]1c1cc(OC)c(OC)c(OC)c1)OCO3`, the IC50 with HT-29, in the test with P388 and with A549 was 1.9 µM in each case.

`COC(=O)C1=Cc2cc3c(cc2[C@@H](c2cc(OC)c(OC)c(OC)c2)[C@@H]1C(=O)OC)OCO3`: the 50% inhibitory concentration (IC50) (in test [1]; with HT-29; in the test on P388; in the test on A549) was 5.1 µM each time.

In turn, `COc1cc([C@@H]2c3cc4c(cc3C=C(C=O)[C@H]2CO)OCO4)cc(OC)c1OC` gave a concentration for half-maximal inhibition (IC50) in test [1] of 0.25 µM. That is a sub-micromolar value.

For `CCCCCCNC(=O)c1cc2cc3c(cc2c(-c2cc(OC)c(OC)c(OC)c2)c1C(=O)NCCCCCC)OCO3`, the half-maximal inhibitory concentration (IC50) in the test on HT-29, with P388 and in the test with A549 was 2 µM each time.
